Efa HMGR inh = inhibitors of class II HMG-CoA reductase from Enterococcus faecalis; inhibition, % at 10 µM; actives 0.41% (n = 190,000); purified E. faecalis HMGR, NADPH absorbance 340 nm kinetic;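 active means inhibition above a set limit, the median over all tested compounds plus 3 SD, cut at about 9.5% in these data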;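 further: enzyme runs in reverse so mevalonate oxidation gives rising NADPH absorbance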
RAM network inh = blocks the yeast RAM network; S. cerevisiae dse1pr::URA3 reporter, 5-FOA growth OD615, 2 d; analog-sensitive cbk1-as2 kinase mutant strain; actives 1.8% (n = 190,000); inhibition, % at 50 µM; AID 868;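 active means inhibition above a set limit, 3 SD over mean compound inhibition, cut at about 8.4% in these data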;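 further: inhibition rescues growth on 5-FOA so higher OD means more RAM inhibition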
Yeast lifespan up = extends the lifespan of yeast | S. cerevisiae growth with nicotinamide, OD615; deaD strain in restrictive glucose medium | actives 0.68% (n = 130,000) | inhibition of the nicotinamide effect, % at 10 µM;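 active means inhibition above a set limit, placed 3 SD over the median of all compounds, cut at about 26% in these data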
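Assay system: engineered S. cerevisiae DeaD replicative-lifespan strain, galactose-grown log-phase cells; Buffer or medium: CSMM-D glucose medium, restrictive; Probe or stimulus: nicotinamide 1.5 mM; Compound: single dose 10 µM compound, 0.25% DMSO; Schedule: 4 h preincubation then 48 h treatment at 30 °C; Technique: OD615 measurement.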
BB579 growth dn = yeast BB579 growth reduction in restrictive medium; AID 804; S. cerevisiae BB579 growth, OD615, 48 h; inhibition, % at 10 µM; actives 0.51% (n = 140,000);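 active means inhibition above a set limit, 3 SD over the mean compound inhibition, cut at about 44% in these data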
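Material: Saccharomyces cerevisiae DeaD strain BB579, replicative lifespan model yeast; buffer or medium: CSMM-D restrictive synthetic medium containing dextrose (glucose); compound: 10 µM single dose, DMSO 0.25%; timing: 48 h compound exposure at 30 °C after 4 h preincubation; signal: turbidity as optical density at 615 nm; benchmarks: positive control amphotericin B 10 µg/mL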
Insulin prom inh = TRM-6 insulin promoter activity inhibition | TRM-6 cells (human fetal islet line), insulin promoter-eGFP reporter, imaging; reporter expression induced with tamoxifen | inhibition, % at 2 µM | actives 0.9% (n = 130,000);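 active means inhibition above the mean plus 3 SD, with well images judged a real hit on visual review, cut at about 60% in these data, passing the limit was not always enough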
Hits are given with their value; n = inactive; x = not tested or not shown. An excerpt weighted towards active compounds, which were near 3.7% of everything screened.

SMILES	Efa HMGR inh	RAM network inh	Yeast lifespan up	BB579 growth dn	Insulin prom inh
O=[N+]([O-])c1ccc(-c2nc(NCc3ccccc3)c3ccccc3n2)cc1	n	n	n	n	x
COc1ccccc1NC(=O)Cc1nnc(SCC(=O)Nc2ccccc2F)n1C	n	n	x	x	n
CCOC(=O)c1c(NC(=O)CSc2nc3ccccc3o2)sc(C(C)=O)c1C	n	9.2	n	n	n
Cc1ccsc1C(C(=O)NC(C)(C)C)N(C(=O)c1csnn1)c1ccccc1 (stereo not given)	n	10.0	x	x	n
CC1CCN(c2nc3c(c(=O)[nH]c(=O)n3C)n2CC(C)CSc2nnnn2-c2ccccc2)CC1 (stereo not given)	n	n	n	n	n
O=C1OCC(CO)(CO)N=C1NNc1cc(Cl)ccc1Cl	n	n	n	64	n
CCOc1ccccc1NC(=O)CCN(c1ccc(C)cc1)S(=O)(=O)c1ccccc1	n	9.2	n	n	n
COc1cccc(/C=C/C(=O)OCC(=O)Nc2cccc(S(=O)(=O)N3CCOCC3)c2)c1OC	n	n	x	x	x
O=C(N/N=C/c1ccc(O)cc1)c1ccc(COc2cc(Cl)ccc2Cl)o1	12	n	n	n	x
CSC1=N/C(=C\c2c(F)cccc2Cl)C(=O)S1	n	n	31	n	n
CC(=O)c1ccc(N2CCN(C(=O)Cc3n[nH]c(=O)c4ccccc34)CC2)cc1	13.5	n	x	x	n
COc1cccc(N(C(=O)CCl)C(C(=O)NCCc2ccccc2)c2cccs2)c1 (stereo not given)	n	9.2	n	n	n
CC(Oc1ccc(Cl)cc1Cl)C(=O)NC1=NN(c2ccccc2)C(=O)C1 (stereo not given)	n	n	n	98	x
Cc1cccc(N2CCN(C3=NC(=O)C(Cc4ccccc4)S3)CC2)c1 (stereo not given)	n	n	n	n	x
c1ccc(C2Oc3ccccc3C3CC(c4cccs4)=NN32)cc1 (stereo not given)	n	n	n	n	x
COc1ccc(CN(C(=O)c2ccco2)c2ccccc2)cc1	n	n	x	n	n
COC(=O)C1(O)CC(C(C)C)=NN1C(=O)c1ccccc1 (stereo not given)	n	n	n	n	n
Clc1ccc2nc(-c3ccc4c(c3)OCO4)cn2c1	n	n	x	x	x
COCCNC(=O)C(c1ccc(C)o1)N(C(=O)C(=O)NC1CCCCC1)c1ccc(F)cc1 (stereo not given)	n	n	x	x	n
CC(CCCC(C)(C)O)NC(=O)c1ccc(OC2CCN(C(=O)C3CC3)CC2)cc1 (stereo not given)	10.0	n	x	x	x
COc1ccc2nc(C)cc(N3CC(C)OC(C)C3)c2c1 (stereo not given)	n	n	n	n	91
O=C(NCC1CCCO1)C(c1ccc(F)cc1)N(C(=O)Cn1nnc(-c2ccc(F)cc2)n1)c1cccc(O)c1 (stereo not given)	n	n	x	x	x
Cc1ccc(CNS(=O)(=O)NCc2cccs2)cc1	n	n	x	x	77
CCOc1cc(NC(=O)C2CC2)c(OCC)cc1NC(=O)c1ccccn1	n	n	n	n	n
Fc1ccc2nc3[nH]c4ccccc4c3nc2c1	n	8.9	n	63	91
SMILES	Efa HMGR inh	RAM network inh	Yeast lifespan up	BB579 growth dn	Insulin prom inh
CCc1ccc(CN(C)C(=O)c2cc(COc3c(F)cccc3F)on2)cc1	n	9.4	x	x	x
O=C(NC(=S)Nc1ccc(N2CCOCC2)cc1)c1cncc(Br)c1	n	n	n	n	67
CC(C)(C)c1ccc(OCC(=O)N/N=C/c2ccsc2)cc1	n	n	n	n	x
Cc1nc2ccc(NC(=O)c3cc([N+](=O)[O-])cc([N+](=O)[O-])c3Cl)cc2s1	n	n	n	89	x
O=C(CCc1ccccc1)N1CCN(c2ccc([N+](=O)[O-])cc2)CC1	n	n	x	x	x
C=CC(O)Cc1c(C)n[nH]c1C (stereo not given)	n	n	n	n	76.9
Cc1ccc(NC(=O)CCCSc2ccccc2)cc1S(=O)(=O)N1CCOCC1	n	8.9	x	x	n
COc1ccc(C(=O)Nc2ccc3cn[nH]c3c2)c(OC)c1	n	n	x	x	n

Assay outcomes (PubChem)
